# Assay outcomes from PubChem.
# A selection: hits, their analogues and other compounds. The true share with any hit is near 2.3%.
# TRPC4 inh = inhibitors of mouse TRPC4 channel, primary screen, Fluo4 calcium, HEK293 TRPC4beta/mu-opioid cells; DAMGO-evoked Fluo4 calcium flux; active compounds read low; B-score at 10 µM; Short transient receptor potential channel 4 (Mus musculus), Q9QUQ5; AID 2247, 2010; hit rate 0.39% among 300,000;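 active means B-score over 3 SD under the library average, no early fluorescence shift, positive overall ratio signal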
# Target sequence (Q9QUQ5 whole entry, looked up): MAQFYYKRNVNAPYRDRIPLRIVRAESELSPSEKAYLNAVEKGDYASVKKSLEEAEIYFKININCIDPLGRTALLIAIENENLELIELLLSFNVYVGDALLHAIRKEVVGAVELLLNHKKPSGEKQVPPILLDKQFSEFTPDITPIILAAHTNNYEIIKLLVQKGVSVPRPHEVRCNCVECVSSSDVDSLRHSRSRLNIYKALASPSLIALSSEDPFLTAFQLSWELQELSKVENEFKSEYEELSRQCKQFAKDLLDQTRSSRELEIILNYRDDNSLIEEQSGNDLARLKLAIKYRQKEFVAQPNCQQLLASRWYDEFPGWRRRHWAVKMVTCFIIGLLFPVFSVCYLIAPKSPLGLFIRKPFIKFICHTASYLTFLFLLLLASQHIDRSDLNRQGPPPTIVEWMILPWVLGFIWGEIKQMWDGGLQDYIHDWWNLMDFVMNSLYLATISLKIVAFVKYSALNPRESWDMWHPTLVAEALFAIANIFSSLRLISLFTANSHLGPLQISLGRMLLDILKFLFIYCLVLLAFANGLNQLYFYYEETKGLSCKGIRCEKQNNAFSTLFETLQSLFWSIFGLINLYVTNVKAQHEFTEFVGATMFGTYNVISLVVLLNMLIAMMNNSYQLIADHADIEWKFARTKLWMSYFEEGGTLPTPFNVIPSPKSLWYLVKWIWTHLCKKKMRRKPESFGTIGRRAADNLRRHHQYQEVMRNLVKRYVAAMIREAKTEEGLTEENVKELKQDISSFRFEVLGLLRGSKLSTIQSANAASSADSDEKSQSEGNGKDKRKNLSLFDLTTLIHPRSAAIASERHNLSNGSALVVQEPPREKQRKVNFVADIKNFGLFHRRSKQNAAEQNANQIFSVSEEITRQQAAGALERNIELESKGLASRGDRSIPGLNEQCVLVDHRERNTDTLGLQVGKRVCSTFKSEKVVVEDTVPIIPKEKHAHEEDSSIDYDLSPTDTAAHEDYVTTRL
#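 test system = HEK293 cells with stable TRPC4beta plus mu-opioid receptor expression | detection = Fluo4 Ca2+ flux fluorescence | read-out = integrated fluorescence ratio relative to baseline, converted to per-well B score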
# TRPC6 inhibitor = mouse TRPC6 channel inhibitors, primary screen, cell-based, HEK293, membrane potential dye; Short transient receptor potential channel 6 (Mus musculus), Q61143; ACh-evoked depolarization; active compounds read low; B-score at 10 µM; hit rate 1.1% among 310,000; AID 2553, 2010;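 active means B-score under library mean minus 3 SD, initial fluorescence not abnormally high, positive integrated signal ratio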;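 further: B-score derived from integrated fluorescence ratio over the kinetic read; more negative B-score means stronger inhibition of depolarization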
# TRPC4 act = activators of mouse TRPC4 channel, primary screen, Fluo4 calcium, HEK293 TRPC4beta/mu-opioid cells; hit rate 0.49% among 310,000; Fluo4 calcium fluorescence; active compounds read high; B-score at 10 µM; Short transient receptor potential channel 4 (Mus musculus), Q9QUQ5;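 active means B-score above 5 SD of library B-scores, and initial fluorescence ratio not above library mean plus 5 SD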;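 further: positive B-score marks a calcium rise read as TRPC4 activation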
#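 System – HEK293 cells stably co-expressing mouse TRPC4beta and mu-opioid receptor · Signal – Fluo4 calcium-sensitive dye fluorescence, kinetic, 1 Hz baseline · Benchmarks – buffer (low) and maximal DAMGO (high) · Read-out – B score of integrated fluorescence ratio per well · Incubation – dye loading 45 min room temperature, 110 s kinetic read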
# TRPC6 act = mouse TRPC6 channel activators, primary screen, cell-based, HEK293, membrane potential dye | B-score at 10 µM | Short transient receptor potential channel 6 (Mus musculus), Q61143 | hit rate 0.13% among 310,000 | HEK293-TRPC6 membrane potential dye fluorescence; active compounds read high;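 active means B-score of the integrated fluorescence ratio above library mean plus 3 SD, and starting fluorescence ratio within library mean plus 5 SD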;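 further: higher score means more depolarization so channel activation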
# TRPC4 PAM = positive allosteric modulators of TRPC4, primary screen, cell-based, mouse TRPC4beta, HEK293 mu-opioid, Fluo-4 calcium; Short transient receptor potential channel 4 (Mus musculus), Q9QUQ5; DAMGO EC20, Fluo-4 Ca2+ flux; active compounds read high; B-score at 10 µM; hit rate 0.42% among 310,000;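 active means B-score of calcium response area above 5 SD of library B-scores, with initial fluorescence ratio within 5 SD of library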;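 further: B-score of integrated fluorescence ratio over time as area under calcium response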
# TRPC4 sel inh 2 = mouse TRPC4 off-target activity of TRPC6 inhibitors, second screen | shares compounds with TRPC6 inhibitor | HEK293 TRPC4/MOR, membrane potential dye fluorescence; channel activated by saturating DAMGO dose | inhibition, % at 10 µM | hit rate 42% among 920;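 active means compounds whose fluorescence signal differed from control wells by over 3 SD, either direction, in both duplicate plates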
# TRPC4 spec = mouse TRPC4 modulation by TRPC6 hits, confirmation, selectivity assay for TRPC6 inhibitor project, cell-based, HEK293 TRPC4/mu-opioid, membrane potential dye; shares compounds with TRPC6 inhibitor; membrane potential fluorescence; activity change, negative = inhibition, % at 10 µM; hit rate 61% among 920;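 active means rise or fall in signal beyond 3 SD of buffer-only wells in both replicate plates, either sign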;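 further: integrated kinetic ratio of fluorescence range over baseline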
# HEK293 MPD ctr 2-1 = nonspecific membrane potential effects, parental HEK293, confirmation, counter-screen for TRPC6 inhibitor project, cell-based, second counter screen | hit rate 31% among 920 | shares compounds with TRPC6 inhibitor | parental HEK293 membrane potential dye fluorescence; maximal acetylcholine challenge after compound addition | signal change vs control, % at 10 µM;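 active means membrane potential signal moving either way by over 3 SD of the maximum-effect control, in both duplicate plates, meaning non-specific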
# HEK293 MPD ctr-1 = membrane potential modulation in parental HEK293, confirmation, counter-screen for TRPC6 inhibitor project, cell-based. shares compounds with TRPC6 inhibitor. parental HEK293 membrane potential dye fluorescence. membrane potential signal change, % at 10 µM. hit rate 60% among 920. AID 2780, 2010;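 active means membrane potential signal shifting up or down by more than 3 SD of buffer-only wells, on both duplicate plates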
# HEK293 MPD ctr-2 = parental HEK293 membrane potential modulation, confirmation, counter-screen for TRPC6 modulator project, cell-based; membrane potential signal change, % at 10 µM; shares compounds with TRPC6 inhibitor; hit rate 51% among 2,400; membrane potential dye fluorescence;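 active means membrane potential signal moves up or down beyond 5 SD from buffer-only wells, on both duplicate plates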
# HEK293 MPD ctr 2-2 = second check of TRPC6 modulator effects in parental HEK293 cells. shares compounds with TRPC6 inhibitor. membrane potential dye fluorescence; after compound, maximal acetylcholine stimulation. inhibition, % at 10 µM. hit rate 14% among 2,400;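 active means membrane potential signal drops by more than 5 SD from the mean control signal, in both duplicate plates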;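 further: plate controls were acetylcholine ECmax control wells for no effect and buffer only wells for full effect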
# TRPC4/MOR mod = TRPC4 modulation by TRPC6 hit compounds, confirmation, selectivity assay for TRPC6 modulator project, cell-based, HEK293 TRPC4/mu-opioid, membrane potential dye, mouse; membrane potential fluorescence; percent change from control (negative = decrease, positive = increase), % at 10 µM; shares compounds with TRPC6 inhibitor; hit rate 69% among 2,400;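 active means membrane potential signal moved up or down beyond 5 SD of buffer control wells, in both duplicate plates, actives on both sides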;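 further: plate controls were assay buffer wells for no effect and DAMGO maximal-effect wells for full effect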
# TRPC4/MOR inh 2 = second check of whether TRPC6 modulators also affect mouse TRPC4. shares compounds with TRPC6 inhibitor. HEK293 TRPC4/mu-opioid, membrane potential dye fluorescence; stimulated with maximal-effect DAMGO. inhibition, % at 10 µM. hit rate 55% among 2,400. AID 488928;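 active means drop in membrane potential signal beyond 5 SD of the control wells in both duplicate plates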;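 further: TRPC4 counter screen for TRPC6 hits run under conditions tuned for TRPC6 not TRPC4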
# TRPC6 inh conf = mouse TRPC6 channel inhibitors, confirmation, HEK293 cells, membrane potential dye, duplicate; shares compounds with TRPC6 inhibitor; ACh-evoked depolarization; inhibition, % at 10 µM; hit rate 43% among 3,300; AID 488960, 2010;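 active means fluorescence ratio falls more than 5 SD below the full-stimulation control mean, in both duplicate runs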;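 further: integrated fluorescence ratio of peak minus minimum over baseline after agonist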
# TRPC6 act confirm = mouse TRPC6 channel activators, confirmation, HEK293 cells, membrane potential dye, duplicate. activation, % at 10 µM. shares compounds with TRPC6 inhibitor. hit rate 11% among 2,800. HEK293-TRPC6 membrane potential dye fluorescence, FDSS;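 active means ratio signal rise beyond 5 SD above unstimulated control wells' mean, seen in both duplicate runs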;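 further: plate controls were buffer EC0 wells for no effect and acetylcholine ECmax response for full effect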
# * = called active by the depositor; i = inactive; nt = no result given; + = active, no number.
SMILES,TRPC4 inh,TRPC6 inhibitor,TRPC4 act,TRPC6 act,TRPC4 PAM,HEK293 MPD ctr-2,HEK293 MPD ctr 2-2,TRPC4/MOR mod,TRPC4/MOR inh 2,TRPC6 inh conf,TRPC6 act confirm,others
Cc1ccc(C(=O)Nc2cccc(N(C)S(C)(=O)=O)c2)cc1S(=O)(=O)Nc1ccccc1,i,-7.74*,i,i,i,nt,nt,nt,nt,i,i,TRPC4 sel inh 2=i;TRPC4 spec=i;HEK293 MPD ctr 2-1=i;HEK293 MPD ctr-1=i
COc1ccc(NC(=O)C2CCCN(CCCc3ccccc3)C2)cc1OCC(C)C (stereo unspecified),i,-7.29*,i,i,i,nt,nt,nt,nt,i,i,TRPC4 sel inh 2=75.5%*;TRPC4 spec=i;HEK293 MPD ctr 2-1=225.5%*;HEK293 MPD ctr-1=i
CC1=NN(c2ccc(C(=O)OC(C)C)cc2)C(=O)/C1=C\C=C\c1ccco1,i,-6.26*,i,i,i,i,i,i,45.0%*,i,i,
COc1ccc2oc(C(=O)OCC(=O)NCc3ccco3)c(C)c2c1,i,i,i,i,i,nt,nt,nt,nt,nt,nt,
COc1ccc(Cl)cc1NC(=O)CCN1CCN(Cc2ccccc2)CC1,i,i,i,i,i,nt,nt,nt,nt,nt,nt,
Cc1noc(C)c1CSc1ccccc1C(=O)N1CCN(c2ccccc2)CC1,i,-6.91*,i,i,i,nt,nt,nt,nt,i,nt,TRPC4 sel inh 2=i;TRPC4 spec=16.0%*;HEK293 MPD ctr 2-1=i;HEK293 MPD ctr-1=8.9%*
C=CCNCCCCOc1ccc(C)cc1[N+](=O)[O-],i,i,i,i,i,nt,nt,nt,nt,nt,nt,
CC(C)c1nnc(NC(=O)CCC2CCCCC2)s1,i,i,i,i,i,nt,nt,nt,nt,nt,nt,
CSc1ccccc1OCc1cc(C(=O)N2CCN3CCCC3C2)no1 (stereo unspecified),i,i,i,i,i,nt,nt,nt,nt,nt,nt,
CCOc1ccc2[nH]c3c(N4CCc5ccccc5C4)ncnc3c2c1,i,-6.51*,i,i,i,i,i,i,52.5%*,i,i,
Cc1ccc(S(=O)(=O)N2CCN(C(=O)c3cccc(F)c3)CC2)cc1,i,-6.11*,i,i,i,i,i,i,i,69.5%*,nt,
N#C/C(=C\c1ccc(N2CCOCC2)o1)c1ccccc1,i,i,i,18.1*,i,448.0%*,i,89.0%*,i,i,166.0%*,
COC(=O)c1[nH]c2cc(C)ccc2c1NC(=O)CN1CCCc2ccccc21,i,-11*,i,i,i,nt,nt,nt,nt,i,i,TRPC4 sel inh 2=i;TRPC4 spec=-10.5%*;HEK293 MPD ctr 2-1=i;HEK293 MPD ctr-1=i
CCn1c(=Nc2ccc(N3CCOCC3)cc2)ccc2ccccc21,i,i,i,i,i,nt,nt,nt,nt,nt,nt,
COc1ccc(OC)c2c(C)cc(N3CCN(C(=O)c4ccc(F)cc4)CC3)nc12,i,-5.65*,i,i,i,-243.5%*,i,-44.5%*,42.0%*,i,i,
Cc1nc(NCCCn2ccnc2)c2ccccc2n1,i,-7.69*,i,i,i,-237.0%*,61.0%*,-38.5%*,38.5%*,52.5%*,i,
COc1ccc(S(=O)(=O)NCCN2CCOCC2)c(C)c1C,i,i,i,i,i,nt,nt,nt,nt,nt,nt,
COc1ccc(N2CCN(C(=O)CN(Cc3ccc(Cl)cc3)S(C)(=O)=O)CC2)cc1,i,i,i,i,i,nt,nt,nt,nt,nt,nt,
Cc1cccc(N2CCN(C(=O)CN3CCOc4ccccc43)CC2C)c1 (stereo unspecified),i,i,i,i,i,nt,nt,nt,nt,nt,nt,
CCOC(=O)c1c(NC(=O)c2cccc([N+](=O)[O-])c2C(=O)O)sc2c1CCCC2,i,i,i,36.8*,i,209.5%*,i,37.0%*,i,i,101.5%*,
CCOC(=O)c1oc2ccccc2c1CN1CCN(C)CC1,i,i,i,i,i,nt,nt,nt,nt,nt,nt,
CCOC(=O)c1ccc(NC(=O)CC2COc3ccccc3O2)cc1 (stereo unspecified),i,-7.4*,i,i,i,nt,nt,nt,nt,i,i,TRPC4 sel inh 2=i;TRPC4 spec=i;HEK293 MPD ctr 2-1=i;HEK293 MPD ctr-1=i
Nc1ccc(/C=C/C(=O)c2ccco2)cc1,i,-8.45*,i,24.6*,i,722.0%*,+,92.0%*,52.5%*,80.5%*,199.0%*,
COc1ccc(C)cc1Nc1nc(N)c2cc(OC)c(OC)cc2n1,i,i,i,i,i,nt,nt,nt,nt,nt,nt,
